Experiments:
[1] = Drug uptake in human MDA-MB-231 cells assessed as extracted concentration at 2 uM after 24 hrs by HPLC-MS analysis; format: ADME, cell-based; conditions: mda-mb-231, 24 h
Procedure, shortened: (§1)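 MDA-MB-231 cells at ~70% confluency in T-25 flasks exposed to a range of inhibitor input concentrations in DMEM with FBS, 0.02% DMSO, 37 °C, 24 h; cold PBS washes, overnight MeCN/MeOH 1:1 extraction at 4 °C, HPLC quantification against calibration curves with extraction-efficiency correction.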

[2] = Drug uptake in human MDA-MB-231 cells assessed as extracted concentration at 0.2 uM after 24 hrs by HPLC-MS analysis; format: ADME, cell-based; conditions: mda-mb-231, 24 h; procedure, shortened: as §1
MDA-MB-231 = assay: Antiproliferative activity against human MDA-MB-231 cells after 72 hrs by MTS assay; format: functional, cell-based; conditions: MDA-MB-231, 72 h
[3] = Drug accumulation in human MDA-MB-231 cells at 2 uM in presence of 5% FBS after 24 hrs incubation by HPLC-MS analysis; format: ADME, cell-based; conditions: mda-mb-231, 24 h
Procedure, shortened: (§2)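 MDA-MB-231 cells grown in T-25 flasks in DMEM/10% FBS to ~70% confluency, then given fresh DMEM with the stated FBS plus inhibitor (0.02% DMSO final), 37 °C, 24 h. Cells washed with cold PBS ×3, extracted overnight at 4 °C with cold MeCN/MeOH 1:1, centrifuged, quantified by HPLC against calibration curves, corrected for dilution, cell number and solvent extraction efficiency; nmol per million cells; triplicate, mean ± SD.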

[4] = Drug uptake in human MDA-MB-231 cells assessed per million cells preincubated for 6 hrs followed by solvent addition measured after overnight incubation at 4 degC by HPLC-MS analysis; format: ADME, cell-based; conditions: mda-mb-231, 6 h
[5] = Stability of the compound in DMEM medium assessed as parent compound remaining at 100 uM after 72 hrs in presence of 10% FBS by HPLC method
Procedure, shortened: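 Compound at 100 μM final (0.02% DMSO) in 5 mL DMEM with or without 10% FBS, cell-free in T-25 flasks, 37 °C in CO2 incubator for 3–72 h. Aliquots analysed by HPLC. Percent remaining derived from chromatogram AUC relative to starting time point. Triplicate.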

[6] = Stability in human MDA-MB-231 cells at 2 uM after 72 hrs by HPLC-MS analysis; format: ADME, cell-based; conditions: mda-mb-231, 72 h
Procedure, shortened: (§3)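 Time course: inhibitor added to ~70%-confluent MDA-MB-231 cells in T-25 flasks, in 5 mL DMEM plus FBS (0.02% DMSO), incubated at 37 °C for 3–72 h. At each time point cells washed with cold PBS and extracted with cold MeCN/MeOH 1:1 overnight at 4 °C. Intracellular moles per million cells determined by HPLC calibration.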

[7] = Solubility of the compound in DMEM medium up to 200 uM; format: physicochemical
[8] = Drug uptake in human MDA-MB-231 cells assessed per million cells preincubated for 6 hrs followed by trypsin-EDTA digestion for 2 mins measured after overnight incubation at 4 degC by HPLC-MS analysis; format: ADME, cell-based; conditions: mda-mb-231, 2 min
Procedure, shortened: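 After 6 h inhibitor exposure at 37 °C, MDA-MB-231 cells washed three times with ice-cold PBS, detached with 0.25% trypsin/1 mM EDTA in PBS for 2 min at 37 °C, resuspended in cold DMEM, washed once in ice-cold PBS, extracted with cold MeCN/MeOH 1:1, HPLC quantified; triplicate, mean ± SD divided by extraction efficiency.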

[9] = Stability of the compound in DMEM medium assessed as parent compound remaining at 100 uM after 72 hrs in absence of 10% FBS by HPLC method
Procedure, shortened: (§4)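 Compound added at 100 μM final (0.02% v/v DMSO) to 5 mL DMEM with or without 10% FBS in T-25 flasks, no cells; incubated 37 °C in CO2 incubator for 3–72 h. Aliquots drawn at each time point and analysed by HPLC; parent remaining taken from chromatogram AUC relative to starting time point. Triplicate.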

[10] = Apparent permeability at 200 uM after 5 hrs by PAMPA; format: physicochemical
Procedure, shortened: (§5)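 Artificial membrane of 1% egg lecithin in n-dodecane on a filter plate; compound at 200 μM on donor side, 5 h at room temperature; compound quantified by HPLC/DAD; percent transport and apparent permeability calculated from previously published equations.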

[11] = Drug uptake in human MDA-MB-231 cells assessed as intracellular concentration at 0.0103 umol in presence of 5% FBS after 24 hrs by HPLC-MS analysis; format: ADME, cell-based; conditions: mda-mb-231, 24 h; procedure, shortened: as §2
[12] = Drug uptake in human MDA-MB-231 cells assessed as extracted concentration at 20 uM after 24 hrs by HPLC-MS analysis; format: ADME, cell-based; conditions: mda-mb-231, 24 h; procedure, shortened: as §1
[13] = Drug uptake in human MDA-MB-231 cells after 6 hrs in presence of 5% FBS by HPLC-MS analysis; format: ADME, cell-based; conditions: mda-mb-231, 6 h
Procedure, shortened: (§6)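 MDA-MB-231 cells at ~70% confluency in T-25 flasks, incubated 6 h at 37 °C with inhibitor in DMEM containing the stated FBS (0.02% DMSO). Parallel 6 h incubation at 4 °C in cold DMEM used to measure nonspecific cell-bound amount. Accurate intracellular moles = 37 °C value minus 4 °C value. Extraction with MeCN/MeOH 1:1, HPLC quantification, corrected for extraction efficiency. Triplicate.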

[14] = Drug uptake in human MDA-MB-231 cells assessed as cell bound drug level per million cells at 2 uM in presence of 5% FBS after 6 hrs at 4 degC by HPLC-MS analysis; format: ADME, cell-based; conditions: mda-mb-231, 6 h
Procedure, shortened: (§7)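 Confluent (~70%) MDA-MB-231 cells given inhibitor in 5 mL cold DMEM with 0.02% DMSO (10% FBS for BRD-targeting inhibitors, 5% FBS for β-catenin/BCL9 inhibitors), held at 4 °C for 6 h; then washed, extracted overnight at 4 °C in MeCN/MeOH 1:1, HPLC quantified; triplicate, mean ± SD divided by solvent extraction efficiency.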

[15] = Permeability assessed as drug transport at 200 uM after 5 hrs by PAMPA; format: physicochemical; procedure, shortened: as §5
[16] = Drug uptake in human MDA-MB-231 cells assessed per million cells at 2 uM in presence of 1% FBS after 24 hrs incubation by HPLC-MS analysis; format: ADME, cell-based; conditions: mda-mb-231, 24 h; procedure, shortened: as §2
[17] = Retention time of the compound by HPLC/DAD analysis
Procedure, shortened: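 Agilent HPLC with DAD, detection at 254/355 nm or 235/355 nm. Kromasil C18 column (4.6 × 250 mm), 20 μL injection. Gradient from H2O (0.1% TFA) to 50:50 MeCN over 0–18 min, then to 100% MeCN by 20 min, held to 25 min, at 1.5 mL/min.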

[18] = Drug uptake in human MDA-MB-231 cells assessed per million cells at 2 uM in presence of 5% FBS after 24 hrs incubation by HPLC-MS analysis; format: ADME, cell-based; conditions: mda-mb-231, 24 h; procedure, shortened: as §2
[19] = Drug uptake in human MDA-MB-231 cells assessed as non specific binding with culture plate at 2 uM in presence of 5% FBS after 6 hrs at 4 degC by HPLC-MS analysis; format: ADME, cell-based; conditions: mda-mb-231, 6 h
[20] = Drug uptake in human MDA-MB-231 cells assessed per million cells at 10 uM in presence of 5% FBS after 24 hrs incubation by HPLC-MS analysis; format: ADME, cell-based; conditions: mda-mb-231, 24 h; procedure, shortened: as §2
[21] = Drug uptake in human MDA-MB-231 cells assessed as extracellular concentration at 0.065 umol in presence of 10% FBS after 24 hrs by HPLC-MS analysis; format: ADME, cell-based; conditions: mda-mb-231, 24 h
Procedure, shortened: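 MDA-MB-231 cells incubated 24 h at 37 °C with inhibitor in 5 mL DMEM with the stated FBS. Media plus cold PBS washes pooled, dried; cells extracted with MeCN/MeOH 1:1; HPLC peak areas of both fractions compared by mass balance with the input moles added to medium.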

[22] = Drug uptake in human MDA-MB-231 cells after 6 hrs in presence of 10% FBS by HPLC-MS analysis; format: ADME, cell-based; conditions: mda-mb-231, 6 h; procedure, shortened: as §6
[23] = Drug uptake in human MDA-MB-231 cells assessed per million cells at 10 uM in presence of 1% FBS after 24 hrs incubation by HPLC-MS analysis; format: ADME, cell-based; conditions: mda-mb-231, 24 h; procedure, shortened: as §2
[24] = Drug uptake in human MDA-MB-231 cells assessed as intracellular concentration at 0.065 umol in presence of 10% FBS after 24 hrs by HPLC-MS analysis; format: ADME, cell-based; conditions: mda-mb-231, 24 h; procedure, shortened: as §2
[25] = Stability of the compound in DMEM medium assessed as parent compound remaining at 100 uM after 24 hrs in presence of 10% FBS by HPLC method; procedure, shortened: as §4
[26] = Drug uptake in human MDA-MB-231 cells assessed as extracted concentration at 10 uM after 24 hrs by HPLC-MS analysis; format: ADME, cell-based; conditions: mda-mb-231, 24 h; procedure, shortened: as §1
[27] = Drug accumulation in human MDA-MB-231 cells at 10 uM in presence of 10% FBS after 24 hrs incubation by HPLC-MS analysis; format: ADME, cell-based; conditions: mda-mb-231, 24 h; procedure, shortened: as §2
[28] = Drug uptake in human MDA-MB-231 cells assessed per million cells at 10 uM in presence of 5% FBS after 6 hrs at 4 degC by HPLC-MS analysis; format: ADME, cell-based; conditions: mda-mb-231, 6 h; procedure, shortened: as §7
[29] = Drug uptake in human MDA-MB-231 cells assessed per million cells at 10 uM in presence of 10% FBS after 24 hrs incubation by HPLC-MS analysis; format: ADME, cell-based; conditions: mda-mb-231, 24 h; procedure, shortened: as §2
[30] = Drug uptake in human MDA-MB-231 cells assessed as extracted concentration at 100 uM after 24 hrs by HPLC-MS analysis; format: ADME, cell-based; conditions: mda-mb-231, 24 h; procedure, shortened: as §1
[31] = Drug uptake in human MDA-MB-231 cells assessed as extracted concentration at 1 uM after 24 hrs by HPLC-MS analysis; format: ADME, cell-based; conditions: mda-mb-231, 24 h; procedure, shortened: as §1
[32] = Stability in human MDA-MB-231 cells at 10 uM after 72 hrs by HPLC-MS analysis; format: ADME, cell-based; conditions: mda-mb-231, 72 h; procedure, shortened: as §3

Cl.Cl.O=C(Nc1ccc(O[C@H]2CCNC2)c(-c2ccc(F)cc2)c1)c1ccc(O[C@H]2CCNC2)c(-c2ccc(F)c(F)c2)c1
Drug uptake [1]: 0.076 µM
Drug uptake [2]: 0.022 µM
IC50 (MDA-MB-231): 2.3 µM
Drug uptake [3]: 98%
Drug uptake [4]: 6.7 nmol
Stability [5]: 70%
Stability [6]: Stable
solubility [7]: Soluble
Drug uptake [8]: 5.5 nmol
Stability [9]: 47%
Papp at 5 h, 200 µM [10]: 0.13 ×10⁻⁶ cm/s
Drug uptake [11]: 0.0101 µmol
Drug uptake [12]: 0.128 µM
Drug uptake [13]: Dose-dependent effect
Drug uptake [14]: 1 nmol
Drug transport [15]: 0.2%
Drug uptake [16]: 6.1 nmol
Retention time [17]: 15.8 min
Drug uptake [18]: 6.5 nmol
Drug uptake [19]: 4%

CC(=O)c1cc(-c2cc(C(=O)NC3CC3)ccc2C)c2ncccn12
Drug uptake [20]: 0.074 nmol
Drug uptake [21]: 0.059 µmol
Drug uptake [4]: 0.11 nmol
Drug uptake [22]: Dose-dependent effect
Stability [5]: Unstable
Drug uptake [23]: 0.069 nmol
Drug uptake [24]: 0.0012 µmol
solubility [7]: Soluble
Drug uptake [8]: 0.038 nmol
Stability [25]: 94%
Drug uptake [26]: 0.1 µM
Stability [9]: 94%
Drug uptake [27]: 2%
Papp at 5 h, 200 µM [10]: 14.3 ×10⁻⁶ cm/s
Drug uptake [28]: 0.025 nmol
Drug uptake [29]: 0.12 nmol
Drug uptake [30]: 0.665 µM
Drug uptake [14]: 0.085 nmol
Drug transport [15]: 32.3%
Retention time [17]: 16.4 min
Drug uptake [31]: 0.035 µM
Stability [32]: Stable

From ChEMBL document CHEMBL4052582, “A Versatile Method to Determine the Cellular Bioavailability of Small-Molecule Inhibitors” (J Med Chem, 2017)
